# Results published in article PMC2760637 (Journal of molecular recognition : JMR, 2009).
# *1 amine or outer side, *2 acyl side, *3 side chain or, on linkers, in order; H or OH if unused. Bridges are numbered along the chain shown (N, C = ends). [ ]: non-standard residue; d: D form. Tyr(OMe) = O-methyl-tyrosine, COc1ccc(C[C@H](N[*:1])C(=O)[*:2])cc1
# B1: compstatin 4MeY (peptide)
# chain: Ac-ICV[Tyr(OMe)]QDWGAHRCT-NH2
# modifications: disulfide 2-12
# SMILES: CC[C@H](C)[C@H](NC(C)=O)C(=O)N[C@H]1CSSC[C@@H](C(=O)N[C@H](C(N)=O)[C@@H](C)O)NC(=O)[C@H](CCCNC(=N)N)NC(=O)[C@H](Cc2c[nH]cn2)NC(=O)[C@H](C)NC(=O)CNC(=O)[C@H](Cc2c[nH]c3ccccc23)NC(=O)[C@H](CC(=O)O)NC(=O)[C@H](CCC(N)=O)NC(=O)[C@H](Cc2ccc(OC)cc2)NC(=O)[C@H](C(C)C)NC1=O
# Experiments:
# [1] = test system: classical pathway of complement activation; experiment: Complement inhibition assay; format: biochemical
# How it was run: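 Classical-pathway activation was triggered by antigen–antibody complexes formed on the ELISA plate: an albumin-coated plate bound by a polyclonal anti-ovalbumin antibody. C3b deposited in the presence of the test peptide was detected by ELISA. Percent inhibition was plotted against peptide concentration and fitted to a logistic dose-response function to derive IC50.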
# [2] = target: complement C3 (Homo sapiens) (UniProt P01024); experiment: ITC; conditions: cited from earlier work
# [3] = target: complement C3 (Homo sapiens), P01024; experiment: ITC; conditions: Y4 is O-methyl-Tyr, N-acetyl, C-amide, disulfide C2-C12
molecule,measurement,setting,value
Ac-ICV(1MeW)QisoDWGAHRCT [4(1MeW)6(isoD)],inhibitory activity (in words),[1]; listed as 4(1MeW)6isoD,lacked inhibitory activity
same,inhibitory activity (in words),[1]; listed as 6isoD,complete loss of activity
compstatin 4(5MeW),Kd,[2],120 nM
B1,Kd,[3],115 nM
